Source: ChEMBL document CHEMBL3616437, “Thiazole compounds with activity against Cryptococcus gattii and Cryptococcus neoformans in vitro” (Eur J Med Chem, 2015)
Active and inactive are the calls of the source. The rule behind the calls is not given here.

Experiments:
Cryptococcus neoformans [1] = test: Antifungal activity against Cryptococcus gattii ATCC 24065 assessed as reduction in cell viability at 1.9 uM after 6 to 72 hrs by MTT assay; format: functional, Cryptococcus bacillisporus
[2] = test system: Cryptococcus bacillisporus; test: Antifungal activity against Cryptococcus gattii ATCC 32608 assessed as reduction in cell viability after at 1.9 uM 6 to 72 hrs by MTT assay; format: functional
[3] = test system: Cryptococcus gattii species complex; test: Antifungal activity against Cryptococcus gattii 547/OTTI-97-PI-10 assessed as reduction in cell viability at 1.9 uM after 6 to 72 hrs by MTT assay; format: functional, Cryptococcus bacillisporus
[4] = test system: Cryptococcus gattii species complex; test: Ratio of compound MIC for Cryptococcus gattii 547/OTTI-97-PI-10 in presence of fluconazole to compound MIC for Cryptococcus gattii 547/OTTI-97-PI-10 in absence of fluconazole by checkerboard microtiter test; format: functional, Cryptococcus bacillisporus
Outline: (§1)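 Checkerboard microdilution: eight two-fold dilutions of test compound (0.11 to 15.6 µM) crossed with amphotericin B (0.025 to 3.9 µM, in DMSO) or fluconazole (0.48 to 62.5 µM, in water). Inoculum per CLSI M27-A3 in RPMI-MOPS pH 7.0, 1-5 x10^3 cells/mL. Growth 48 to 72 h. Effective MIC is the combination concentration giving complete inhibition. FICs derived from MICs in combination versus alone.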

[5] = Selectivity index, ratio of IC50 for African green monkey Vero cells to MIC for Cryptococcus gattii ATCC 24065; format: toxicity, cell-based
[6] = test system: Cryptococcus gattii species complex; test: Ratio of compound MIC for Cryptococcus gattii L28/02 in presence of fluconazole to compound MIC for Cryptococcus gattii L28/02 in absence of fluconazole by checkerboard microtiter test; format: functional, Cryptococcus bacillisporus; outline: as §1
[7] = test system: Cryptococcus gattii species complex; test: Ratio of compound MIC for Cryptococcus gattii ICB181 in presence of fluconazole to compound MIC for Cryptococcus gattii ICB181 in absence of fluconazole by checkerboard microtiter test; format: functional, Cryptococcus bacillisporus; outline: as §1
Cryptococcus neoformans [8] = test: Ratio of compound MIC for Cryptococcus neoformans 5396 in presence of fluconazole to compound MIC for Cryptococcus neoformans 5396 in absence of fluconazole by checkerboard microtiter test; format: functional; outline: as §1
Cryptococcus neoformans [9] = test: Ratio of compound MIC for Cryptococcus neoformans 27JF in presence of fluconazole to compound MIC for Cryptococcus neoformans 27JF in absence of fluconazole by checkerboard microtiter test; format: functional; outline: as §1
Cryptococcus neoformans [10] = test: Ratio of compound MIC for Cryptococcus neoformans LMM820 in presence of fluconazole to compound MIC for Cryptococcus neoformans LMM820 in absence of fluconazole by checkerboard microtiter test; format: functional; outline: as §1
Cryptococcus neoformans [11] = test: Ratio of compound MIC for Cryptococcus neoformans ATCC 28957 in presence of fluconazole to compound MIC for Cryptococcus neoformans ATCC 28957 in absence of fluconazole by checkerboard microtiter test; format: functional; outline: as §1
[12] = test system: Cryptococcus gattii species complex; test: Ratio of compound MIC for Cryptococcus gattii 547/OTTI-97-PI-10 in presence of amphotericin B to compound MIC for Cryptococcus gattii 547/OTTI-97-PI-10 in absence of amphotericin B by checkerboard microtiter test; format: functional, Cryptococcus bacillisporus; outline: as §1
[13] = test system: Cryptococcus gattii species complex; test: Ratio of compound MIC for Cryptococcus gattii L28/02 in presence of amphotericin B to compound MIC for Cryptococcus gattii L28/02 in absence of amphotericin B by checkerboard microtiter test; format: functional, Cryptococcus bacillisporus; outline: as §1
[14] = test system: Cryptococcus gattii species complex; test: Ratio of compound MIC for Cryptococcus gattii LMM818 in presence of amphotericin B to compound MIC for Cryptococcus gattii LMM818 in absence of amphotericin B by checkerboard microtiter test; format: functional, Cryptococcus bacillisporus; outline: as §1
[15] = test system: Cryptococcus gattii species complex; test: Ratio of compound MIC for Cryptococcus gattii 1913ER in presence of amphotericin B to compound MIC for Cryptococcus gattii 1913ER in absence of amphotericin B by checkerboard microtiter test; format: functional, Cryptococcus bacillisporus; outline: as §1
[16] = test system: Cryptococcus gattii species complex; test: Ratio of compound MIC for Cryptococcus gattii 23/10993 in presence of amphotericin B to compound MIC for Cryptococcus gattii 23/10993 in absence of amphotericin B by checkerboard microtiter test; format: functional, Cryptococcus bacillisporus; outline: as §1
Cryptococcus neoformans [17] = test: Ratio of compound MIC for Cryptococcus neoformans 28JF in presence of amphotericin B to compound MIC for Cryptococcus neoformans 28JF in absence of amphotericin B by checkerboard microtiter test; format: functional; outline: as §1
Cryptococcus neoformans [18] = test: Ratio of compound MIC for Cryptococcus neoformans 96806 in presence of amphotericin B to compound MIC for Cryptococcus neoformans 96806 in absence of amphotericin B by checkerboard microtiter test; format: functional; outline: as §1
Cryptococcus neoformans [19] = test: Ratio of compound MIC for Cryptococcus neoformans WP in presence of amphotericin B to compound MIC for Cryptococcus neoformans WP in absence of amphotericin B by checkerboard microtiter test; format: functional; outline: as §1
Cryptococcus neoformans [20] = test: Ratio of compound MIC for Cryptococcus neoformans 5396 in presence of amphotericin B to compound MIC for Cryptococcus neoformans 5396 in absence of amphotericin B by checkerboard microtiter test; format: functional; outline: as §1
Cryptococcus neoformans [21] = test: Ratio of compound MIC for Cryptococcus neoformans 27JF in presence of amphotericin B to compound MIC for Cryptococcus neoformans 27JF in absence of amphotericin B by checkerboard microtiter test; format: functional; outline: as §1
Cryptococcus neoformans [22] = test: Ratio of compound MIC for Cryptococcus neoformans LMM820 in presence of amphotericin B to compound MIC for Cryptococcus neoformans LMM820 in absence of amphotericin B by checkerboard microtiter test; format: functional; outline: as §1
Cryptococcus neoformans [23] = test: Ratio of compound MIC for Cryptococcus neoformans ATCC 24067 in presence of amphotericin B to compound MIC for Cryptococcus neoformans ATCC 24067 in absence of amphotericin B by checkerboard microtiter test; format: functional; outline: as §1
[24] = test system: Cryptococcus gattii species complex; test: Antifungal activity against Cryptococcus gattii L27/01 assessed as reduction in ergosterol content at MIC after 24 hrs by spectrophotometric analysis; format: functional, organism-based; settings: Cryptococcus bacillisporus
Outline: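 Pellet washed and weighed, then saponified in 25% ethanolic KOH at 85°C for 1 h. Extracted with water and n-heptane, read at 282 and 230 nm. Ergosterol taken from a standard curve and expressed as % of growth control.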

COc1ccc(-c2csc(N/N=C(\C)CCO)n2)cc1
Activity (Cryptococcus neoformans [1]): 90%
Activity [2]: 90%
Activity [3]: 90%
fractional inhibitory concentration index (FICI) [4]: 3.31
selectivity ratio [5]: 222
fractional inhibitory concentration index (FICI) [6]: 1.01
fractional inhibitory concentration index (FICI) [7]: 1.99
fractional inhibitory concentration index (FICI) (Cryptococcus neoformans [8]): 1.32
fractional inhibitory concentration index (FICI) (Cryptococcus neoformans [9]): 7.44
fractional inhibitory concentration index (FICI) (Cryptococcus neoformans [10]): 2.1
fractional inhibitory concentration index (FICI) (Cryptococcus neoformans [11]): 2.28
fractional inhibitory concentration index (FICI) [12]: 2.98
fractional inhibitory concentration index (FICI) [13]: 2.78
fractional inhibitory concentration index (FICI) [14]: 4.98
fractional inhibitory concentration index (FICI) [15]: 2.78
fractional inhibitory concentration index (FICI) [16]: 3.51
fractional inhibitory concentration index (FICI) (Cryptococcus neoformans [17]): 2.58
fractional inhibitory concentration index (FICI) (Cryptococcus neoformans [18]): 2.78
fractional inhibitory concentration index (FICI) (Cryptococcus neoformans [19]): 2.78
fractional inhibitory concentration index (FICI) (Cryptococcus neoformans [20]): 1.58
fractional inhibitory concentration index (FICI) (Cryptococcus neoformans [21]): 2.67
fractional inhibitory concentration index (FICI) (Cryptococcus neoformans [22]): 2.58
fractional inhibitory concentration index (FICI) (Cryptococcus neoformans [23]): 2.78
Activity [24]: inactive
